Laboratory results reported in ChEMBL document CHEMBL1629583, “Establishment of in vitro susceptibility testing methodologies and comparative activities of piperacillin in combination with the penem {beta}-lactamase inhibitor BLI-489” (2009).

What was measured:
Format in all cases: functional
[1] = tested on: Staphylococcus aureus; assay: Antimicrobial activity against methicillin-resistant Staphylococcus aureus clinical isolate after 18 to 22 hrs by broth microdilution method in presence of beta-lactamase inhibitor Tazobactam
Outline: (§1)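 CLSI broth microdilution in Mueller-Hinton II broth. Antibiotic in serial dilution with the β-lactamase inhibitor held at a constant 4 μg/ml. Inoculum 10^5 CFU/ml. Incubated 18 to 22 h at 35°C in ambient air.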

[2] = tested on: Moraxella catarrhalis; assay: Antimicrobial activity against Moraxella catarrhalis clinical isolate after 18 to 22 hrs by broth microdilution method in presence of beta-lactamase inhibitor Tazobactam
Outline: (§2)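 Piperacillin-tazobactam was tested by CLSI broth microdilution in Mueller-Hinton II broth against clinical isolates. Inoculum was 10^5 CFU/ml, with 18 to 22 h incubation at 35°C in ambient air. MIC was read as the lowest concentration completely inhibiting visible growth.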

[3] = tested on: Streptococcus pneumoniae; assay: Antimicrobial activity against penicillin-intermediate Streptococcus pneumoniae clinical isolate after 18 to 22 hrs by broth microdilution method in presence of beta-lactamase inhibitor BLI-489
Outline: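 Streptococci were tested by CLSI broth microdilution in Mueller-Hinton II broth plus 5% lysed horse blood. Piperacillin was serially diluted with BLI-489 fixed at a constant 4 μg/ml. Inoculum was 10^5 CFU/ml, with 18 to 22 h at 35°C in ambient air. MIC was the lowest concentration completely inhibiting growth by eye.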

[4] = tested on: Enterococcus faecalis; assay: Antimicrobial activity against Enterococcus faecalis clinical isolate after 18 to 22 hrs by broth microdilution method in presence of beta-lactamase inhibitor Tazobactam; outline: as §1
[5] = tested on: Streptococcus pyogenes; assay: Antimicrobial activity against Streptococcus pyogenes clinical isolate after 18 to 22 hrs by broth microdilution method in presence of beta-lactamase inhibitor BLI-489
Outline: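 Streptococci were tested by CLSI broth microdilution in Mueller-Hinton II broth plus 5% lysed horse blood. Piperacillin dilutions contained a constant 4 μg/ml BLI-489. Inoculum was 10^5 CFU/ml, incubated 18 to 22 h at 35°C in air. MIC was the lowest concentration with no visible growth.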

[6] = tested on: Enterobacter cloacae; assay: Antimicrobial activity against Enterobacter cloacae clinical isolate after 18 to 22 hrs by broth microdilution method in presence of beta-lactamase inhibitor BLI-489
Outline: (§3)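 CLSI broth microdilution in Mueller-Hinton II broth. Piperacillin serial dilutions were combined with BLI-489 held constant at 4 μg/ml. Inoculum was 10^5 CFU/ml. Plates were incubated 18 to 22 h at 35°C in ambient air. MIC was the lowest concentration completely inhibiting growth seen by the unaided eye. Piperacillin-tazobactam interpretive criteria were applied.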

[7] = tested on: Staphylococcus aureus; assay: Antimicrobial activity against methicillin-susceptible Staphylococcus aureus clinical isolate after 18 to 22 hrs by broth microdilution method in presence of beta-lactamase inhibitor Tazobactam
Outline: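 CLSI broth microdilution of piperacillin-tazobactam in Mueller-Hinton II broth with serial dilutions. Inoculum was 10^5 CFU/ml. Incubation was 18 to 22 h at 35°C in ambient air. MIC was read as the lowest concentration giving complete inhibition of growth visible to the unaided eye.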

[8] = tested on: Bacteroides uniformis; assay: Antimicrobial activity against Bacteroides uniformis clinical isolate after 18 to 22 hrs by broth microdilution method in presence of beta-lactamase inhibitor BLI-489
[9] = tested on: Streptococcus pyogenes; assay: Antimicrobial activity against Streptococcus pyogenes clinical isolate after 18 to 22 hrs by broth microdilution method in presence of beta-lactamase inhibitor Tazobactam
Outline: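 Streptococcal isolates were tested with piperacillin-tazobactam by CLSI broth microdilution in Mueller-Hinton II broth supplemented with 5% lysed horse blood. Inoculum was 10^5 CFU/ml, incubated 18 to 22 h at 35°C in ambient air. Visual endpoint: lowest concentration with complete inhibition.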

[10] = tested on: Enterobacter cloacae; assay: Antimicrobial activity against AmpC beta-lactamase-producing Enterobacter cloacae clinical isolate after 18 to 22 hrs by broth microdilution method in presence of beta-lactamase inhibitor Tazobactam
Outline: (§4)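 Piperacillin-tazobactam was tested on recent clinical isolates by CLSI broth microdilution in Mueller-Hinton II broth, with tazobactam at constant 4 μg/ml. Wells held 10^5 CFU/ml and were incubated 18 to 22 h at 35°C in ambient air. MIC was the lowest concentration with no growth visible to the unaided eye.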

[11] = tested on: Escherichia coli; assay: Antimicrobial activity against class A extended spectrum beta-lactamase- and class D OXA- producing Escherichia coli clinical isolate after 18 to 22 hrs by broth microdilution method in presence of beta-lactamase inhibitor BLI-489
Outline: (§5)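 CLSI broth microdilution in Mueller-Hinton II broth. Serial dilutions of piperacillin were tested with BLI-489 held at a constant 4 μg/ml. Inoculum was 10^5 CFU/ml. Plates were incubated 18 to 22 h at 35°C in ambient air. MIC was the lowest concentration giving complete growth inhibition by unaided eye.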

[12] = tested on: Staphylococcus aureus; assay: Antimicrobial activity against methicillin-resistant Staphylococcus aureus clinical isolate after 18 to 22 hrs by broth microdilution method in presence of beta-lactamase inhibitor BLI-489; outline: as §1
[13] = tested on: Enterococcus faecalis; assay: Antimicrobial activity against vancomycin-resistant Enterococcus faecalis clinical isolate after 18 to 22 hrs by broth microdilution method in presence of beta-lactamase inhibitor BLI-489; outline: as §1
[14] = tested on: Klebsiella aerogenes; assay: Antimicrobial activity against AmpC beta-lactamase-producing Enterobacter aerogenes clinical isolate after 18 to 22 hrs by broth microdilution method in presence of beta-lactamase inhibitor Tazobactam; outline: as §4
[15] = tested on: Burkholderia cepacia; assay: Antimicrobial activity against Burkholderia cepacia clinical isolate after 18 to 22 hrs by broth microdilution method in presence of beta-lactamase inhibitor Tazobactam; outline: as §4
[16] = tested on: Staphylococcus haemolyticus; assay: Antimicrobial activity against Staphylococcus haemolyticus clinical isolate after 18 to 22 hrs by broth microdilution method in presence of beta-lactamase inhibitor Tazobactam; outline: as §2
[17] = tested on: Citrobacter freundii; assay: Antimicrobial activity against AmpC beta-lactamase-producing Citrobacter freundii clinical isolate after 18 to 22 hrs by broth microdilution method in presence of beta-lactamase inhibitor Tazobactam; outline: as §4
[18] = tested on: Proteus vulgaris; assay: Antimicrobial activity against Proteus vulgaris clinical isolate after 18 to 22 hrs by broth microdilution method in presence of beta-lactamase inhibitor BLI-489; outline: as §5
[19] = tested on: Klebsiella aerogenes; assay: Antimicrobial activity against Enterobacter aerogenes clinical isolate after 18 to 22 hrs by broth microdilution method in presence of beta-lactamase inhibitor BLI-489; outline: as §3
[20] = tested on: Acinetobacter lwoffii; assay: Antimicrobial activity against Acinetobacter lwoffii clinical isolate after 18 to 22 hrs by broth microdilution method in presence of beta-lactamase inhibitor Tazobactam; outline: as §4

`CCN1CCN(C(=O)N[C@@H](C(=O)N[C@@H]2C(=O)N3[C@@H]2SC(C)(C)[C@@H]3C(=O)O)c2ccccc2)C(=O)C1=O` [PIPERACILLIN] was tested, and the MIC50 [1] was 64 µg/mL, the MIC [2] was ≤ 0.004 µg/mL and the MIC50 [2] was ≤ 0.004 µg/mL. For the same compound, the MIC90 [2] was 0.008 µg/mL, the MIC50 [3] was 0.25 µg/mL and the MIC90 [3] was 1 µg/mL. It also gave an MIC [4] of 2 µg/mL, an MIC50 [4] of 2 µg/mL and an MIC90 [4] of 4 µg/mL. For the same compound, the MIC [5] was ≤ 0.004 µg/mL, the MIC50 [5] was ≤ 0.004 µg/mL and the MIC90 [5] was ≤ 0.004 µg/mL. It also gave an MIC50 [6] of 2 µg/mL, an MIC90 [6] of 16 µg/mL and an MIC50 [7] of 1 µg/mL. The MIC90 [7] was 2 µg/mL, the MIC50 [8] was 4 µg/mL and the MIC90 [8] was 8 µg/mL. The MIC50 [9] was 0.03 µg/mL, the MIC90 [9] was 0.06 µg/mL and the MIC50 [10] was 8 µg/mL. It also gave an MIC90 [10] of 32 µg/mL, an MIC [11] of 2 µg/mL and an MIC50 [11] of 2 µg/mL. The MIC90 [11] was 16 µg/mL, the MIC50 [12] was 32 µg/mL and the MIC [13] was 2 µg/mL. The MIC50 [13] was 2 µg/mL, the MIC90 [13] was 64 µg/mL and the MIC [14] was > 8 µg/mL. It also gave an MIC50 [14] of 4 µg/mL, an MIC90 [14] of 16 µg/mL and an MIC50 [15] of 4 µg/mL. For the same compound, the MIC90 [15] was 64 µg/mL, the MIC50 [16] was 32 µg/mL and the MIC90 [16] was > 128 µg/mL. The MIC50 [17] was 8 µg/mL, the MIC90 [17] was > 128 µg/mL and the MIC50 [18] was 0.5 µg/mL. It also gave an MIC90 [18] of 1 µg/mL, an MIC50 [19] of 2 µg/mL and an MIC90 [19] of 64 µg/mL. The MIC50 [20] was ≤ 0.12 µg/mL and the MIC90 [20] was 32 µg/mL.
